Laboratory results taken from ChEMBL document CHEMBL1151204, “Hypoglycemic effect and antioxidant potential of kaempferol-3,7-O-(alpha)-dirhamnoside from Bauhinia forficata leaves” (J Nat Prod, 2004).
Active and inactive are the calls of the source. The rule behind the calls is not given here.

Tests used:
[1] = system: Lung; assay: Antioxidant activity in Wistar rat lung assessed as half maximal inhibition of myeloperoxidase; type: functional, tissue-based
Summary of the method: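 Enzyme source: rat lung homogenised in ice-cold phosphate buffer. Activity was read as the slope of absorbance at 450 nm with o-dianisidine-2HCl and H2O2 and converted to units against a standard curve of commercial enzyme. Each concentration point was monitored kinetically, and the concentration giving half-maximal inhibition (K0.5) was taken from the inhibition curve.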

[2] = system: Rattus norvegicus; assay: Hypoglycemic activity in diabetic 16 hrs fasted Wistar rat assessed as reduction in alloxan-induced serum glucose level at 100 mg/kg, po after 2 hrs by glucose oxidase method; type: functional
Summary of the method: (§1)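 Male Wistar rats, 160–190 g. Alloxan monohydrate 60 mg/kg i.v. in 0.9% NaCl given after an overnight fast. Rats with serum glucose 25–30.5 mmol/L at 72 h were fasted and randomized to diabetic, vehicle (0.5 mL 1% EtOH–H2O) or compound groups. Compound given by oral gavage. Retro-orbital serum glucose by glucose oxidase at 0, 1, 2 and 3 h. Mean ± SEM, n = 6 in duplicate, compared with 0 h.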

[3] = system: Rattus norvegicus; assay: Hypoglycemic activity in 16 hrs fasted Wistar rat assessed as reduction in serum glucose level at 100 mg/kg, po measured after 90 mins of glucose challenge by oral glucose tolerance test; type: functional
Summary of the method: (§2)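 Male Wistar rats, 160–190 g, fasted ≥16 h with water allowed. Oral gavage of glucose 4 g/kg alone or with compound 100 mg/kg. Controls: untreated rats and tolbutamide 100 mg/kg. Blood drawn from the retro-orbital plexus before and at 30, 60, 90 and 180 min after the load. Serum glucose by glucose oxidase; mean ± SEM, n = 3 in duplicate.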

[4] = system: Rattus norvegicus; assay: Hypoglycemic activity in diabetic 16 hrs fasted Wistar rat assessed as reduction in alloxan-induced serum glucose level at 50 mg/kg, po after 2 hrs by glucose oxidase method; type: functional; summary of the method: as §1
[5] = system: Liver microsomes; assay: Antioxidant activity in Wistar rat liver microsomes assessed as inhibition of ascorbyl radical-induced lipid peroxidation by TBARS assay; type: functional, Microsome
Summary of the method: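 Microsomes from male Wistar rat liver, isolated by differential centrifugation with calcium aggregation and stored at -70 °C; protein by Lowry, fixed at 2 mg/mL. Ascorbyl-radical peroxidation started with 25 µM FeSO4 plus 500 µM ascorbate. TBARS read with extinction coefficient 1.56 × 10^5 M-1 cm-1; IC50 derived; mean ± SEM, n = 3 in duplicate.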

[6] = system: Rattus norvegicus; assay: Hypoglycemic activity in normal 16 hrs fasted Wistar rat assessed as reduction in serum glucose level at 100 mg/kg, po after 2 hrs by glucose oxidase method; type: functional
Summary of the method: (§3)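 Male Wistar rats, 160–190 g, fasted ≥16 h with free water. Groups: control, vehicle (0.5 mL 1% EtOH–H2O) and compound by oral gavage. Retro-orbital blood drawn and centrifuged; serum glucose by glucose oxidase at 0, 1, 2 and 3 h. Mean ± SEM, n = 6 in duplicate, compared with the 0 h value.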

[7] = system: Rattus norvegicus; assay: Hypoglycemic activity in normal 16 hrs fasted Wistar rat assessed as reduction in serum glucose level at 200 mg/kg, po after 2 hrs by glucose oxidase method; type: functional; summary of the method: as §3
[8] = system: Radical scavenging activity; assay: Antioxidant activity assessed as DPPH radical scavenging activity; type: functional
Summary of the method: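 DPPH in EtOH, 200 μM, in the medium; radical loss read as absorbance decrease at 515 nm.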

[9] = system: Rattus norvegicus; assay: Hypoglycemic activity in normal 16 hrs fasted Wistar rat assessed as reduction in serum glucose level at 100 mg/kg, po after 1 hr by glucose oxidase method; type: functional; summary of the method: as §3
[10] = Antioxidant activity in 1-alpha-phosphatidylcholine liposome assessed as inhibition of ascorbyl radical-induced lipid peroxidation by TBARS assay; type: functional
Summary of the method: (§4)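 Egg-yolk phosphatidylcholine or soybean asolectin bilayer liposomes made by cholate/deoxycholate solubilisation then dialysis; lipid 12.5 mg/mL. Ascorbyl-radical peroxidation started with 25 µM FeSO4 plus 500 µM ascorbate. TBARS read with extinction coefficient 1.56 × 10^5 M-1 cm-1; IC50 derived; mean ± SEM, n = 3 in duplicate.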

[11] = system: Rattus norvegicus; assay: Hypoglycemic activity in 16 hrs fasted Wistar rat assessed as reduction in serum glucose level at 100 mg/kg, po measured after 180 mins of glucose challenge by oral glucose tolerance test; type: functional; summary of the method: as §2
[12] = system: Rattus norvegicus; assay: Hypoglycemic activity in normal 16 hrs fasted Wistar rat assessed as reduction in serum glucose level at 100 mg/kg, po after 3 hrs by glucose oxidase method; type: functional; summary of the method: as §3
[13] = system: Rattus norvegicus; assay: Hypoglycemic activity in normal 16 hrs fasted Wistar rat assessed as reduction in serum glucose level at 200 mg/kg, po after 1 hr by glucose oxidase method; type: functional; summary of the method: as §3
[14] = system: Rattus norvegicus; assay: Hypoglycemic activity in diabetic 16 hrs fasted Wistar rat assessed as reduction in alloxan-induced serum glucose level at 100 mg/kg, po after 3 hrs by glucose oxidase method; type: functional; summary of the method: as §1
[15] = system: Rattus norvegicus; assay: Hypoglycemic activity in diabetic 16 hrs fasted Wistar rat assessed as reduction in alloxan-induced serum glucose level at 50 mg/kg, po after 1 hr by glucose oxidase method; type: functional; summary of the method: as §1
[16] = system: Rattus norvegicus; assay: Hypoglycemic activity in diabetic 16 hrs fasted Wistar rat assessed as reduction in alloxan-induced serum glucose level at 200 mg/kg, po after 3 hrs by glucose oxidase method; type: functional; summary of the method: as §1
[17] = system: Rattus norvegicus; assay: Hypoglycemic activity in normal 16 hrs fasted Wistar rat assessed as reduction in serum glucose level at 50 mg/kg, po after 1 hr by glucose oxidase method; type: functional; summary of the method: as §3
[18] = Antioxidant activity in asolectin liposome assessed as inhibition of ascorbyl radical-induced lipid peroxidation by TBARS assay; type: functional; summary of the method: as §4
[19] = system: Rattus norvegicus; assay: Hypoglycemic activity in diabetic 16 hrs fasted Wistar rat assessed as reduction in alloxan-induced serum glucose level at 200 mg/kg, po after 2 hrs by glucose oxidase method; type: functional; summary of the method: as §1
[20] = system: Rattus norvegicus; assay: Hypoglycemic activity in 16 hrs fasted Wistar rat assessed as reduction in serum glucose level at 100 mg/kg, po measured after 60 mins of glucose challenge by oral glucose tolerance test; type: functional; summary of the method: as §2
[21] = system: Liver microsomes; assay: Antioxidant activity in Wistar rat liver microsomes assessed as inhibition of hydroxyl radical-induced lipid peroxidation by TBARS assay; type: functional, Microsome
Summary of the method: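 Male Wistar rat liver microsomes, isolated by differential centrifugation with calcium aggregation and stored at -70 °C, at 2 mg protein/mL in 0.1 M KH2PO4 pH 7.4. Hydroxyl-radical peroxidation started with 25 µM FeCl2, 2.8 mM H2O2 and 100 µM sodium ascorbate. TBARS read with extinction coefficient 1.56 × 10^5 M-1 cm-1; IC50 derived; mean ± SEM, n = 3 in duplicate.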

[22] = system: Rattus norvegicus; assay: Hypoglycemic activity in normal 16 hrs fasted Wistar rat assessed as reduction in serum glucose level at 50 mg/kg, po after 2 hrs by glucose oxidase method; type: functional; summary of the method: as §3
[23] = system: Lung; assay: Antioxidant activity in Wistar rat lung assessed as maximal inhibition of myeloperoxidase at 400 uM
[24] = system: Rattus norvegicus; assay: Hypoglycemic activity in normal 16 hrs fasted Wistar rat assessed as reduction in serum glucose level at 200 mg/kg, po after 3 hrs by glucose oxidase method; type: functional; summary of the method: as §3
[25] = system: Rattus norvegicus; assay: Hypoglycemic activity in diabetic 16 hrs fasted Wistar rat assessed as reduction in alloxan-induced serum glucose level at 200 mg/kg, po after 1 hr by glucose oxidase method; type: functional; summary of the method: as §1
[26] = system: Rattus norvegicus; assay: Hypoglycemic activity in diabetic 16 hrs fasted Wistar rat assessed as reduction in alloxan-induced serum glucose level at 50 mg/kg, po after 3 hrs by glucose oxidase method; type: functional; summary of the method: as §1
[27] = system: Rattus norvegicus; assay: Hypoglycemic activity in normal 16 hrs fasted Wistar rat assessed as reduction in serum glucose level at 50 mg/kg, po after 3 hrs by glucose oxidase method; type: functional; summary of the method: as §3
[28] = system: Rattus norvegicus; assay: Hypoglycemic activity in 16 hrs fasted Wistar rat assessed as reduction in serum glucose level at 100 mg/kg, po measured after 30 mins of glucose challenge by oral glucose tolerance test; type: functional; summary of the method: as §2
[29] = system: Rattus norvegicus; assay: Hypoglycemic activity in diabetic 16 hrs fasted Wistar rat assessed as reduction in alloxan-induced serum glucose level at 100 mg/kg, po after 1 hr by glucose oxidase method; type: functional; summary of the method: as §1

Which K [1] does the source give for `C[C@@H]1O[C@@H](Oc2cc(O)c3c(=O)c(O[C@@H]4O[C@@H](C)[C@H](O)[C@@H](O)[C@H]4O)c(-c4ccc(O)cc4)oc3c2)[C@H](O)[C@H](O)[C@H]1O` [KAEMPFERITRIN] here?
The K was 86 µM.

What about the Activity [2] of the same compound?
The Activity was 24 mmol/L.

And the Activity [3]?
The Activity was 8.2 mmol/L.

And the Activity [4]?
Its Activity is 25.2 mmol/L.

What about the IC50 [5] of the same compound?
Its IC50 is 320 µM.

And the Activity [6]?
Its Activity is 5.5 mmol/L.

What about the Activity [7] of the same compound?
Its Activity is 5 mmol/L.

And the IC50 [8]?
Its IC50 is 84 µM.

What about the Activity [9] of the same compound?
The Activity was 5.4 mmol/L.

And the IC50 [10]?
The IC50 was 112 µM.

What about the Activity [11] of the same compound?
Its Activity is 6.7 mmol/L.

And the Activity [12]?
Its Activity is 6.2 mmol/L.

And the Activity [13]?
Its Activity is 4.5 mmol/L.

And the Activity [14]?
Its Activity is 24 mmol/L.

What about the Activity [15] of the same compound?
The Activity was 23.5 mmol/L.

And the Activity [16]?
The Activity was 22.4 mmol/L.

And the Activity [17]?
The Activity was 5.5 mmol/L.

What about the IC50 [18] of the same compound?
Its IC50 is 223 µM.

And the Activity [19]?
The Activity was 22.2 mmol/L.

What about the Activity [20] of the same compound?
The Activity was 8.8 mmol/L.

What about the IC50 [21] of the same compound?
Its IC50 is 85 µM.

What about the Activity [22] of the same compound?
The Activity was 5.9 mmol/L.

What about the Activity [23] of the same compound?
The Activity was “Active”.

And the Activity [24]?
Its Activity is 5.1 mmol/L.

And the Activity [25]?
Its Activity is 22.4 mmol/L.

And the Activity [26]?
Its Activity is 25.3 mmol/L.

What about the Activity [27] of the same compound?
The Activity was 6.2 mmol/L.

What about the Activity [28] of the same compound?
Its Activity is 9.5 mmol/L.

And the Activity [29]?
The Activity was 24.3 mmol/L.

With `CCCCNC(=O)NS(=O)(=O)c1ccc(C)cc1` [TOLBUTAMIDE] as the compound, how does the Activity [3] read?
Its Activity is 5.9 mmol/L.

What about the Activity [11] of the same compound?
Its Activity is 5.2 mmol/L.

And the Activity [20]?
The Activity was 6.3 mmol/L.

And the Activity [28]?
The Activity was 7.8 mmol/L.

With `O=c1c(O)c(-c2ccc(O)c(O)c2)oc2cc(O)cc(O)c12` [QUERCETIN] as the compound, how does the IC50 [5] read?
The IC50 was 125 µM.

What about the IC50 [10] of the same compound?
Its IC50 is 80 µM.

And the IC50 [18]?
The IC50 was 80 µM.

What about the IC50 [21] of the same compound?
Its IC50 is 7.5 µM.
